Activity calls are given as the source filed them. The calls are words filed in the database; no cut-off is given here.
Columns and labels:
[1] = Displacement of [3H]-flumazenil from central-type benzodiazepine receptor in bovine cortical membrane after 90 mins by liquid-phase scintillation beta-counting method; format: cell membranes, Bos taurus
Outline: (§1)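 Competition binding against radiolabelled antagonist [3H]flumazenil in cortical membranes (bovine; human where listed); Ki reported as mean ± SEM of three independent determinations.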

Mus musculus [2] = experiment: Antiamnestic activity in mouse assessed as prevention of scopalamine-induced amnesia at 10 mg/kg, po administered 30 mins before test by passive avoidance test; format: functional, organism-based
Outline: (§2)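 Passive avoidance in mice: compounds were given per os 30 min before the test, and scopolamine 1.5 mg kg-1 i.p. immediately after the punishment. Read-out was time recorded during the retention session. Values are mean ± SEM of at least 10 mice, compared with vehicle-treated animals.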

Brain [3] = experiment: Neuroprotective activity against oxygen-glucose deprivation and reoxygenation-induced injury in Sprague-Dawley rat brain cortical slices assessed as maximum recovery in LDH release at 50 uM treated during 90 mins of reperfusion phase measured after 90 mins by spetrophotometric method; format: functional
Outline: (§3)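 Rat brain cortical slices in ACSF underwent 30 min oxygen/glucose deprivation, then 90 min reoxygenated ACSF (reperfusion). Controls were kept 120 min in ACSF. Compounds (0.1–100 µM) were added only during reperfusion, and LDH release was measured. Data are means ± SEM of at least 4 experiments, analysed by ANOVA with Dunnett post test. The effective concentration is that giving the largest reduction, and recovery is the % reversion at that concentration.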

Mus musculus [4] = experiment: Anxiolytic activity in mouse assessed as time spent in light box at 3 mg/kg, po administered 30 mins before test by light-dark box test; format: functional
Outline: (§4)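 Light-dark box in mice measured time in the light compartment. Compounds were given per os 30 min before testing, and diazepam 1 mg kg-1 subcutaneously as reference. Values are mean ± SEM of at least 10 mice, compared with vehicle-treated animals.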

Mus musculus [5] = experiment: Anxiolytic activity against mouse assessed as increase in time spent in light box at 10 mg/kg, po administered 30 mins before test by light-dark box test; format: functional, organism-based; outline: as §4
Bos taurus [6] = species: Bos taurus; experiment: Selectivity ratio, ratio of Ki for central-type benzodiazepine receptor in bovine cortical membrane to Ki for central-type benzodiazepine receptor in bovine cortical membrane in presence of 50 uM of GABA; format: cell membranes
Mus musculus [7] = species: Mus musculus; experiment: Myorelaxant effect in mouse assessed as effect on motor coordination after 30 mins by rotarad test; format: organism-based; conditions: in vivo, 0.5 h
Outline: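 Rota-rod test of motor coordination in mice, with compounds given per os 30 min before testing. Values are mean ± SEM of at least 10 mice.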

Rattus norvegicus [8] = species: Rattus norvegicus; experiment: Partial agonist activity at central-type benzodiazepine receptor in Sprague-Dawley rat cerebrocortical synaptoneurosomes assessed as increase in 36Cl- influx after 10 secs by liquid-phase scintillation beta-counting method
Mus musculus [9] = experiment: Neurotoxicity in mouse assessed as effect on neurological and muscular abilities at 10 mg/kg, po after 30 mins by Hole-Board test; format: toxicity, organism-based; conditions: in vivo, 0.5 h
Outline: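 Hole-board test 30 min after oral dosing at 10 mg kg-1 counted movements (motor activity) and head inspections (exploratory activity). Values are mean ± SEM of at least 10 mice, compared with vehicle controls.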

Mus musculus [10] = experiment: Antiamnestic activity in scopolamine induced mouse amnesia model assessed as time of retention session in light box at 30 mg/kg, po administered 30 mins before test by passive avoidance test (reference value: 44.8 +/- 8.1 secs); format: functional; outline: as §2
Mus musculus [11] = experiment: Anxiolytic activity in mouse assessed as time spent in light box at 30 mg/kg, po administered 30 mins before test by light-dark box test; format: functional; outline: as §4
Mus musculus [12] = experiment: Anxiolytic activity in mouse assessed as increase in time spent in light box at 1 mg/kg, po administered 30 mins before test by light-dark box test; format: functional, organism-based; outline: as §4
Rattus norvegicus [13] = species: Rattus norvegicus; experiment: Antagonist activity at central-type benzodiazepine receptor in Sprague-Dawley rat cerebrocortical synaptoneurosomes assessed as decrease in 36Cl- flow after 10 secs by liquid-phase scintillation beta-counting method
Mus musculus [14] = experiment: Antiamnestic activity in scopolamine induced mouse amnesia model assessed as time spent in light box at 1 mg/kg, po administered 30 mins before test by passive avoidance test; format: functional, organism-based; outline: as §2
Mus musculus [15] = experiment: Anxiolytic activity in mouse assessed as time spent in light box at 10 mg/kg, po administered 30 mins before test by light-dark box test; format: functional; outline: as §4
Mus musculus [16] = experiment: Antiamnestic activity in scopalamine-induced mouse amnesia model assessed as time spent in light box at 10 mg/kg, po administered 30 mins before test by passive avoidance test (reference value: 44.8 +/- 8.1 secs); format: functional; outline: as §2
Rattus norvegicus [17] = species: Rattus norvegicus; experiment: Inverse agonist activity at central-type benzodiazepine receptor in Sprague-Dawley rat cerebrocortical synaptoneurosomes assessed as decrease in 36Cl- flow after 10 secs by liquid-phase scintillation beta-counting method
Bos taurus [18] = species: Bos taurus; experiment: Displacement of [3H]-flumazenil from central-type benzodiazepine receptor in bovine cortical membrane at 1000 nM after 90 mins by liquid-phase scintillation beta-counting method; format: cell membranes; outline: as §1
Mus musculus [19] = experiment: Anxiolytic activity in po dosed mouse assessed as increase in time spent in light box administered 30 mins before test by light-dark box test; format: functional, organism-based; outline: as §4
Mus musculus [20] = experiment: Antiamnestic activity in scopolamine induced mouse amnesia model assessed as time spent in light box at 3 mg/kg, po administered 30 mins before test by passive avoidance test (reference value: 44.8 +/- 8.1 secs); format: functional; outline: as §2
Brain [21] = experiment: Neuroprotective activity against oxygen-glucose deprivation and reoxygenation-induced injury in Sprague-Dawley rat brain cortical slices assessed as maximum recovery in LDH release at 5 uM treated during 90 mins of reperfusion phase measured after 90 mins by spetrophotometric method; format: functional; outline: as §3
Mus musculus [22] = experiment: Anxiolytic activity in mouse assessed as increase in time spent in light box at 1 mg/kg, sc administered 30 mins before test by light-dark box test; format: functional, organism-based
Outline: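 Mice, light-dark box test for anxiolytic effect; agent given subcutaneously (1 mg kg-1) 30 min before testing; time in light box recorded; mean ± SEM of at least 10 mice; significance vs vehicle-treated mice.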

Q: For CCCN(CCC)C(=O)c1c(C)c2c(C(=O)OCC)ncn2c2ccccc12, which Ki [1] is on record?
A: 1.5 nM

Q: What about the Activity (Mus musculus [2]) of the same compound?
A: Active

Q: What about the Activity (Brain [3]) of the same compound?
A: 44%

Q: And the Time (Mus musculus [4])?
A: 153.4 s

Q: What about the Activity (Mus musculus [5]) of the same compound?
A: Active

Q: And the Ratio Ki (Bos taurus [6])?
A: 1.3

Q: And the Activity (Mus musculus [7])?
A: Non-toxic

Q: What about the Activity (Rattus norvegicus [8]) of the same compound?
A: Active

Q: What about the Activity (Mus musculus [9]) of the same compound?
A: Non-toxic

Q: Which results are given for Cc1c(C(=O)N(C)Cc2ccccc2)c2ccccc2n2cnc(C(=O)OC(C)(C)C)c12?
A: Ki [1]: 2.6 nM; Activity (Mus musculus [2]): inactive; Time (Mus musculus [10]): <=77.9 s; Time (Mus musculus [11]): <=139.2 s; Activity (Mus musculus [5]): inactive; Activity (Mus musculus [12]): inactive; Ratio Ki (Bos taurus [6]): 1; Activity (Mus musculus [7]): Non-toxic; Antagonist activity (Rattus norvegicus [13]): Active; Activity (Mus musculus [9]): Non-toxic

Q: For CCCN(CCC)C(=O)c1cc2c(C(=O)OCC)ncn2c2ccc(F)cc12, which Ki [1] is on record?
A: 0.44 nM

Q: What about the Activity (Mus musculus [14]) of the same compound?
A: Active

Q: And the Activity (Mus musculus [2])?
A: Active

Q: And the Time (Mus musculus [15])?
A: 181.4 s

Q: What about the Ratio Ki (Bos taurus [6]) of the same compound?
A: 0.8

Q: And the Activity (Mus musculus [7])?
A: Non-toxic

Q: What about the Time (Mus musculus [16]) of the same compound?
A: 99.6 s

Q: What about the Activity (Mus musculus [9]) of the same compound?
A: Non-toxic

Q: What about the Activity (Rattus norvegicus [17]) of the same compound?
A: Active

Q: For Cc1c(-c2ccccc2)c2ccccc2n2cnc(C(=O)N(C)Cc3ccccc3)c12, which Ki [1] is on record?
A: > 1000 nM

Q: What about the inhibition (Bos taurus [18]) of the same compound?
A: 19%

Q: Which results are given for CCCCN(C)C(=O)c1cc2c(C(=O)OC(C)(C)C)ncn2c2ccccc12?
A: Ki [1]: 1.8 nM; Activity (Mus musculus [2]): Active; Activity (Mus musculus [19]): Dose-dependent effect; Time (Mus musculus [20]): 73.5 s; Time (Mus musculus [4]): 144.8 s; Time (Mus musculus [15]): 167.2 s; Ratio Ki (Bos taurus [6]): 0.62; Activity (Mus musculus [7]): Non-toxic; Activity (Mus musculus [9]): Non-toxic; Activity (Rattus norvegicus [17]): Active

Q: Which results are given for CN1C(=O)CN=C(c2ccccc2)c2cc(Cl)ccc21 [DIAZEPAM]?
A: Activity (Brain [21]): 55.9%; Activity (Mus musculus [22]): Active
